Data from paper PMC7003773 (Clinical Pharmacology in Drug Development, 2019).
Read-outs that look alike come from different tables or passages of the source.

Experiments:
[1] = Population pharmacokinetic analysis of clinical plasma concentration data; format: in vivo, human
Procedure, shortened: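 Plasma sampled 1, 18, 23 and 36–48 h post-infusion. Assayed by LC-MS/MS (0.5–500 µg/mL), sub-0.5 µg/mL values dropped. Modelled in NONMEM with FOCE, log-normal IIV, stepwise covariates (forward P < .01, backward P < .001) and bootstrap uncertainty. T1/2 taken from 100 000 parameter draws.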

[2] = tested on: Staphylococcus aureus, Streptococcus pyogenes, Streptococcus dysgalactiae, vancomycin-susceptible Enterococcus faecalis; assay: MIC distributions from 2017 surveillance program; format: cell-based; conditions: 2017 surveillance data, United States and Europe, 4 most relevant species
Procedure, shortened: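 Isolates came from the 2017 surveillance program: 70 US medical centers across 9 Census regions and 38 centers in 18 European countries. MICs were determined centrally at one reference laboratory by CLSI M07-A10 (2015) dilution methods. Isolate counts: S. aureus n = 8833, S. pyogenes n = 941, S. dysgalactiae n = 312, vancomycin-susceptible E. faecalis n = 1060. Distributions were plotted as histograms on a log MIC axis.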

S. aureus = conditions: neutropenic murine thigh model; cited from earlier work
[3] = cited from earlier work
serum albumin = conditions: intravenous dose; unchanged by drug concentration, renal impairment or hepatic function; cited from earlier work
[4] = final popPK model, typical value

total volume of distribution ([1]; 3-compartment popPK model): ~15 L
T1/2 ([1]; calculated from 100 000 random samples drawn from mean and covariance of estimated model parameters): 8.77 days
Q2, distributional clearance ([1]; final popPK model, no IIV): 0.288 L/h
Q3, distributional clearance ([1]; final popPK model, no IIV): 2.11 L/h
V1, central volume of distribution [1, 4]: 3.04 L
V2 [1, 4]: 8.78 L
V3 [1, 4]: 3.28 L
rightmost histogram bar of the MIC distributions (highest MIC observed) [2]: 0.25
Compound: CN[C@H]1C(=O)N[C@@H]2Cc3ccc(cc3)Oc3cc4cc(c3O[C@@H]3O[C@H](C(=O)O)[C@@H](O)[C@H](O)[C@H]3NC(=O)CCCCCCCCC(C)C)Oc3ccc(cc3Cl)[C@@H](O)[C@@H]3NC(=O)[C@H](NC(=O)[C@@H]4NC(=O)[C@@H](NC2=O)c2cc(cc(O)c2Cl)Oc2cc1ccc2O)c1ccc(O)c(c1)-c1c(O[C@H]2O[C@H](CO)[C@@H](O)[C@H](O)[C@@H]2O)cc(O)cc1[C@@H](C(=O)NCCCN(C)C)NC3=O [dalbavancin]
2-log kill target, fAUC/MIC (S. aureus): 111.1
total volume of distribution (Vd) [3]: ~16 L
total drug clearance ([3]; healthy subjects): approximately 0.04 L/h
fraction of dose excreted as minor metabolite ([3]; healthy volunteers, 1000 mg intravenous dose of dalbavancin, by 42 days postdose): 12%
fraction of dose excreted in the feces ([3]; healthy volunteers, 1000 mg intravenous dose, by 42 days postdose): one‐third
fraction of dose excreted in urine unmodified ([3]; healthy volunteers, 1000 mg intravenous dose): one‐third
terminal half-life ([3]; intravenous): > 14 days
total drug clearance ([3]; patients): ~0.058 L/h
fraction bound to serum albumin / plasma protein (serum albumin): approximately 93%
